High-throughput results as filed in PubChem BioAssay.
In the library only some 4% were active in any assay of this set; here they are far more common.
Mdm2 MdmX PPI: human Mdm2/MdmX binding inhibition; O15151+Q00987; SaOS-2 split-luciferase Mdm2/MdmX complementation, luminescence; inhibition, % at 8 µM; 3% of 330,000 active; AID 485346;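 active means inhibition of at least 50% at 8 µM in the primary screen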
XBP1 UPR activ: adaptive UPR (XBP1) activation; CHO-XBP1 luciferase reporter, IRE1-XBP1 UPR activation, luminescence; percent of tunicamycin response, DMSO as zero; 0.33% of 330,000 active; activation, % at 20 µM;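 active means versus positive control, 20 µM dose yields 30% or more activation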;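 further: 100% = tunicamycin at 10 µg/mL and 0% = DMSO only wells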
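Material – CHO cell line with stable XBP1 luciferase reporter · Buffer or medium – F12 plus 10% FBS · Compound – single point, 20 µM final compound, 1% DMSO · Schedule – 16-18 h cell attachment at 37 °C, then 6 h compound exposure · Signal – Steady-Glo luminescence read · Benchmarks – high control tunicamycin 10 µg/mL final, low control DMSO vehicle only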
Granule exo inh: blocks lytic granule exocytosis. 0.66% of 360,000 active. inhibition, % at 10 µM. TALL-104 LAMP-1 surface exposure, flow cytometry; cells stimulated with thapsigargin and PMA. AID 651702;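 active means inhibition above about 55%, limit read from the data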
ABHD5-PLIN5 inh: inhibitors of human ABHD5-perilipin-5 interaction; AID 602281; Split G. princeps luciferase complementation, luminescence, 4 h; inhibition, % at 4 µM; 0.78% of 360,000 active; Q00G26+Q8WTS1;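 active means inhibition above the mean inhibition across every tested compound plus 3 SD, cut at about 22% in these data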;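 further: 0% = DMSO only wells and the 100% control is not disclosed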
Target sequence (Q00G26 whole entry, looked up): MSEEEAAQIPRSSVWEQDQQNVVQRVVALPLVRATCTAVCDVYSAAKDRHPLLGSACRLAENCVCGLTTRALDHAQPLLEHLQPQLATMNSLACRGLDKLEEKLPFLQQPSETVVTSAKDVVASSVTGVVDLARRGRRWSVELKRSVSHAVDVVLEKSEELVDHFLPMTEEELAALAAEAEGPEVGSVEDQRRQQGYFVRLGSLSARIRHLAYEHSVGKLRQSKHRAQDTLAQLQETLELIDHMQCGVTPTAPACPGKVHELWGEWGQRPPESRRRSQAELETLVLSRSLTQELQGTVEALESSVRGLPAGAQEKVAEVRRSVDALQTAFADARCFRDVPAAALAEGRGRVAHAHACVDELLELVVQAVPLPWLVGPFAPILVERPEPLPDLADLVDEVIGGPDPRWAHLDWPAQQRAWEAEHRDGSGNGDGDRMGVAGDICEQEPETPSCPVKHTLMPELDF
Target sequence (Q8WTS1 whole entry, looked up): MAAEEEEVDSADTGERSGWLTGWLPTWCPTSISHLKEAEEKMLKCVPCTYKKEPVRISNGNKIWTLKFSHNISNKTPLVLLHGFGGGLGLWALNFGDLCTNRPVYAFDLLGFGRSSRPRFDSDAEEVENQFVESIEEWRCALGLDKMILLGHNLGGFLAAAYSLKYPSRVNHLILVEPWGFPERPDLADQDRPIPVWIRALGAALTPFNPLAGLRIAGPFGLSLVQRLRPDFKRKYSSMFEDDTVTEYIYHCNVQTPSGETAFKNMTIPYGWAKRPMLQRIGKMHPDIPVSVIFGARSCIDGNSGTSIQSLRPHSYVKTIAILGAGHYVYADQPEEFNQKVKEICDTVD
UPR CHOP act: activators of apoptotic arm of unfolded protein response (CHOP) | activation, % at 10 µM | 0.34% of 330,000 active | CHO-CHOP luciferase reporter, UPR activation, luminescence; percent of tunicamycin response over DMSO baseline;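 active means at 10 µM dose, activation of 40% or more, normalized to positive control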;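 further: 100% = tunicamycin at 10 µg/mL and 0% = DMSO alone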
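System: CHO-CHOP luciferase reporter cell line | Buffer or medium: F12 medium containing 10% fetal bovine serum | Doses: One dose, 10 µM in 0.5% DMSO | Times: 6 h compound exposure at 37 °C after overnight seeding | Signal: Luciferase luminescence | Read-out: % activation vs tunicamycin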
ABHD5 PLIN5 conf: ABHD5-PLIN5 interaction inhibition, confirmed. shares compounds with ABHD5-PLIN5 inh. 67% of 2,200 active. biochemical ABHD5-PLIN5 interaction, luminescence. inhibition, % at 4 µM; in the data active means inhibition above about 23%;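 further: 0% = DMSO vehicle wells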
HNF4 counter: counter-screen for ABHD5-PLIN5 inhibitors: HNF4 split-luciferase | AID 651674 | HNF4 dimerization, luminescence, biochemical | 77% of 2,200 active | inhibition, % at 4 µM | shares compounds with ABHD5-PLIN5 inh;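 active means mean inhibition across replicate wells exceeding the computed hit threshold, cut at about 13% in these data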;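 further: light from luciferase halves that rejoin when HNF4 fusion proteins dimerize; 0% = DMSO only wells and the 100% control is not given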
* hit, by the source's call; nt = no result given.

SMILES	Mdm2 MdmX PPI	XBP1 UPR activ	Granule exo inh	ABHD5-PLIN5 inh	UPR CHOP act	ABHD5 PLIN5 conf	HNF4 counter
O=C(/C=C/c1ccccc1)NC(NC(=S)Nc1ccc(C(=O)O)cc1)C(Cl)(Cl)Cl (configuration not stated)	-6	0	6	-3	3	nt	nt
CCN(CC)CCCNC(=O)CSc1c2c(nc3cc(Cl)ccc13)CCCC2	10	-3	5	29*	-1	39*	28*
Cc1ccc(C)c(NC(=O)C(CC(=O)O)C2CCCO2)c1 (configuration not stated)	-5	-5	-5	-1	-2	nt	nt
Cc1cc(F)ccc1NC(=O)Nc1ccc2c(c1)OCO2	10	0	2	0	4	nt	nt
Cc1ccc(NS(=O)(=O)c2ccc(N3CCN(c4ccc(O)cc4)CC3)c([N+](=O)[O-])c2)c(C)c1	17	1	2	35*	1	12	10
CCOC(=O)c1sc(N(C)C)nc1-c1ccccc1	0	1	1	2	0	nt	nt
C=CCn1c(SCC(=O)NCCCC(=O)OCC)nc2scc(-c3ccco3)c2c1=O	-28	0	-4	30*	0	7	13*
CCOC(=O)C1=C(CC)Nc2ccccc2N=C1NC(=O)c1cc(C)on1	9	0	2	0	2	nt	nt
C/C(=N/NC(=O)c1nnn(-c2nonc2N)c1COc1ccccc1)c1ccccc1Cl	25	-1	11	1	-2	nt	nt
Cc1cc(C)cc(N(CC(=O)NC(C)C)C(=O)CCC(=O)Nc2ccccn2)c1	-3	-3	-1	5	4	nt	nt
CCOc1ccc(N2C(=O)CC(N(CCc3ccc(OC)cc3)C(=O)/C=C/C(=O)O)C2=O)cc1 (configuration not stated)	25	0	0	6	0	nt	nt
OC1(C#Cc2c(-c3ccsc3)oc3ccc(N4CCOCC4)cc23)CCCCC1	24	10	-8	-10	0	nt	nt
CCO[C@@H]1OC(C(N)=O)=C[C@H](C(C)(C)C)[C@H]1CCCO	9	1	0	-4	-2	nt	nt
Fc1ccc(C2NCCn3cccc32)cc1 (configuration not stated)	7	-2	-3	-3	0	nt	nt
O=C1Nc2ccc(Br)cc2/C1=C/C(=O)c1ccc2c(c1)OCO2	41	25	40	72*	19	93*	90*
CCOC(=O)/C=C1\CN(C(C)c2ccccc2)S(=O)(=O)c2ccccc21 (configuration not stated)	-4	-3	2	59*	0	7	4
CCN1C(=O)N/C(=C/c2ccc(C)o2)C1=O	-2	0	4	42*	-2	27*	89*
C=C1C(=O)C23C(O)C1CCC2C12CCCC(C)(COC(C)=O)C1C(O)C3(O)OC2 (configuration not stated)	nt	nt	5	91*	nt	92*	113*
COc1ccc(C(=O)NCC(=O)N/N=C/C(C)=C/c2ccco2)cc1OC	31	-2	-4	18	0	nt	nt
O=C(Nc1ccc2c(c1)OCCO2)C(c1ccnc2ccccc12)n1c(=O)c(-c2ccco2)nc2ccccc21 (configuration not stated)	nt	nt	-2	50*	nt	26*	7
O=C(NCc1cccc(F)c1)c1cccc2c1C(=O)c1ccc(N3CCOCC3)cc1S2(=O)=O	43	0	16	25*	0	-1	16*
Cc1cc(O)c(C(=O)/C=C/c2cccc([N+](=O)[O-])c2)c(=O)o1	13	-3	41	-1	1	nt	nt
Cc1cccc(N=C2NC(=O)/C(=C/C=C/c3ccco3)S2)c1	nt	nt	-11	25*	nt	48*	34*
CNc1ccc(Br)cc(C(=O)/C=C/c2cccc(OC)c2)c1=O	3	-1	-4	30*	5	65*	49*
O=C(/C=C\c1cccs1)c1c(O)ccc2ccc(=O)oc12	21	-3	-2	25*	0	34*	37*
Cc1ccc(S(=O)(=O)n2cccc2/C=C/[N+](=O)[O-])cc1	nt	nt	35	46*	nt	101*	102*
O=C(NN1C(=O)/C(=C/c2cc([N+](=O)[O-])ccc2O)SC1=S)c1ccccc1O	8	-2	nt	nt	-1	nt	nt
